Measurements published in ChEMBL document CHEMBL4346698, “Discovery and optimization of thienopyridine derivatives as novel urea transporter inhibitors” (Eur J Med Chem, 2019).
pIC50: −log10 of the molar value. The source made the active and inactive calls. The calls are words filed in the database; no cut-off is given here.

Target: T1, Urea transporter 1 (Homo sapiens, UniProt Q13336)
T1 sequence (Q13336 whole entry): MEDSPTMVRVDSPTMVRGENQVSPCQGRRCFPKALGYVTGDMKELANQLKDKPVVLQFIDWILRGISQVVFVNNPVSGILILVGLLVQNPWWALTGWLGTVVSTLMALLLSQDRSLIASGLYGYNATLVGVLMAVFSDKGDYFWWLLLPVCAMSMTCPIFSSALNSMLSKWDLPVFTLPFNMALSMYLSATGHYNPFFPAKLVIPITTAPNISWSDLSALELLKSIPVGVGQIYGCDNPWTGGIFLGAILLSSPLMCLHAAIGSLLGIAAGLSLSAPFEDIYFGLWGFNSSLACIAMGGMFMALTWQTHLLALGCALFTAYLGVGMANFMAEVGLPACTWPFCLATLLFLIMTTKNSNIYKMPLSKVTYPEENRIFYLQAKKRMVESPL
Assay: Inhibition of urea transporter B in human erythrocytes incubated for 6 mins by spectrophotometric analysis based erythrocyte lysis assay
Type: cell-based

Row | pIC50 | Compound
1 | 5.76 | CC(=O)c1sc2nc3ccc(C)cc3cc2c1N

Target: T2, Urea transporter 1 (Rattus norvegicus, UniProt P97689)
T2 sequence (P97689 whole entry): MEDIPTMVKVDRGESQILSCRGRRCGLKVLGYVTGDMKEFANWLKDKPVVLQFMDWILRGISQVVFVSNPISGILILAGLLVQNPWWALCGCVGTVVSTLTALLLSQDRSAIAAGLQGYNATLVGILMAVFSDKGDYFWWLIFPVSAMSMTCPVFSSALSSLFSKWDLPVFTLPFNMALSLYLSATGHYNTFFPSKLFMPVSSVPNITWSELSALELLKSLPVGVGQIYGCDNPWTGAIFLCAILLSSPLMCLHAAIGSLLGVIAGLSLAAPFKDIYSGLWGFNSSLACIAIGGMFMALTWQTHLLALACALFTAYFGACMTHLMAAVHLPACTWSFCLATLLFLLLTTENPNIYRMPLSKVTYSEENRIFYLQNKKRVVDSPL
Assay: Inhibition of urea transporter B in Sprague-Dawley rat erythrocytes incubated for 6 mins by spectrophotometric analysis based erythrocyte lysis assay
Type: cell-based
In short: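 Blood came from 8-week-old male SD rats. Erythrocytes were held at 2% hematocrit in hyperosmolar PBS with 1.25 M urea and 5 mM glucose for 2 h at ambient temperature. Compound in DMSO was added for 6 min, then the cells were diluted 1:10 into isotonic PBS. Lysis was read as A710 within 5 min and normalised to same-plate no-lysis (isotonic PBS) and full-lysis (water) controls.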

Row | Compound | pIC50
2 | COC(=O)c1sc2nc(C)c(OC)cc2c1N | 5.26
3 | COC(=O)c1sc2nc(C)c(Br)cc2c1N | 5.07
4 | CC(=O)c1sc2nc3ccc(C)cc3cc2c1N | 5.45
5 | COc1ccc2nc3sc(C(N)=O)c(N)c3cc2c1 | < 5.00
6 | COC(=O)CC(=O)c1sc2nc3ccc(OC)cc3cc2c1N | < 5.00
7 | COC(=O)c1sc2nc(C(=O)N3CCOCC3)ccc2c1N | < 5.00
8 | COC(=O)c1sc2nc(C)c(F)cc2c1N | < 5.00
9 | COC(=O)c1sc2nc(C)c(C(=O)N3CCOCC3)cc2c1N | < 5.00
10 | CNC(=O)c1sc2nc3ccc(OC)cc3cc2c1N | < 5.00
11 | CCOC(=O)c1cnc2sc(C(=O)OC)c(N)c2c1 | < 5.00
12 | COc1ccc2nc3sc(C(=O)O)c(N)c3cc2c1 | < 5.00
13 | COc1ccc2nc3sc(S(=O)(=O)N(C)C)c(N)c3cc2c1 | < 5.00
14 | COc1ccc2nc3sc(C(=O)N4CCOCC4)c(N)c3cc2c1 | < 5.00
15 | COC(=O)c1sc2nc(C)cc(C(F)(F)F)c2c1N | 5.21
16 | COC(=O)CNC(=O)c1sc2nc3ccc(OC)cc3cc2c1N | < 5.00
17 | COC(=O)c1sc2nc(C)c(NS(C)(=O)=O)cc2c1N | 5.19
18 | CCNC(=O)c1cc2c(N)c(C(=O)OC)sc2nc1C | < 5.00
19 | COC(=O)c1sc2nc(C)c(NC(C)=O)cc2c1N | 5.46
20 | CCOC(=O)c1sc2nc3ccc(OC)cc3cc2c1N | < 5.00
21 | COC(=O)c1sc2nc(C)c([N+](=O)[O-])cc2c1N | < 5.00
22 | COC(=O)c1sc2nc(C)c(N(C)C)cc2c1N | 5.43
23 | CNC(=O)c1cc2c(N)c(C(=O)OC)sc2nc1C | < 5.00

Stronger by pIC50, values ahead:

Row | pIC50 | Compound
24 | 5.47 | COC(=O)c1sc2nc(-c3ccccc3)ccc2c1N
25 | 5.48 | COC(=O)c1sc2nc(C)c(-c3ccccc3)cc2c1N
26 | 5.60 | COC(=O)c1sc2nc(C)cc(C)c2c1N
27 | 5.79 | COc1ccc2nc3sc(C(C)=O)c(N)c3cc2c1
28 | 5.89 | COC(=O)c1sc2nc(C)ccc2c1N
29 | 6.04 | COC(=O)c1sc2nc(C)c(C(C)=O)cc2c1N
30 | 6.15 | CCc1cc2c(N)c(C(=O)OC)sc2nc1C
31 | 6.21 | COC(=O)c1sc2nc3c(C)cc(C)cc3cc2c1N
32 | 6.27 | COC(=O)c1sc2nc(C)c(N)cc2c1N
33 | 6.57 | COC(=O)c1sc2nc3ccc(Br)cc3cc2c1N
34 | 6.64 | COC(=O)c1sc2nc3ccc(C)cc3cc2c1N
35 | 6.66 | COC(=O)c1sc2nc3ccccc3cc2c1N
36 | 6.66 | COC(=O)c1sc2nc3ccc(OC)cc3cc2c1N
37 | 6.80 | COC(=O)c1sc2nc3ccc(F)cc3cc2c1N

Test system: Rattus norvegicus
Assay: Diuretic activity in Sprague-Dawley rat assessed as increase in urine output at 100 mg/kg, sc measured after 10 hrs
Type: functional, organism-based
In short: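 SD rats housed in metabolic cages received a subcutaneous injection of 100 mg/kg in 40% 2-hydroxypropyl-β-cyclodextrin, with the vehicle alone as control. Urine output was collected for 10 h after dosing. n=5, mean + SD.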

Row | Compound | Activity
38 | COC(=O)c1sc2nc(C)c(N)cc2c1N | Active
